Assay outcomes deposited in PubChem by Broad Institute.
The list is not random: actives were taken first. Their share in the collection is about 5.8%.
T cruzi growth-1 – T. cruzi intracellular proliferation inhibitors, primary screen, cell-based, beta-gal Tulahuen parasites, NIH3T3 host, luminescence; T. cruzi beta-gal in NIH3T3, GalScreen luminescence, 90 h; inhibition, % at 8.34 µM; 77,000 tested, 5.9% active; AID 624255, 2012;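 active = mean inhibition above about 93%, with at least 55% of replicates each passing it, limit read from the data, passing the limit was not always enough; inconclusive = only one of those two conditions holds; inactive = neither condition holds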
IDH1 R132H inh – inhibitors of IDH1 R132H reductase, primary screen, biochemical, plate reader, single point. inhibition, % at 10 µM. AID 624101, 2012. 70,000 tested, 0.18% active. Isocitrate dehydrogenase [NADP] cytoplasmic (Homo sapiens), O75874. diaphorase/resazurin fluorescence, 60 min; in the data active = inhibition above about 34%; inconclusive = no clear call, values can overlap the other calls; inactive = below about 11%;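 also: 0% = DMSO and 100% = no enzyme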
Target sequence (O75874 whole entry R132H): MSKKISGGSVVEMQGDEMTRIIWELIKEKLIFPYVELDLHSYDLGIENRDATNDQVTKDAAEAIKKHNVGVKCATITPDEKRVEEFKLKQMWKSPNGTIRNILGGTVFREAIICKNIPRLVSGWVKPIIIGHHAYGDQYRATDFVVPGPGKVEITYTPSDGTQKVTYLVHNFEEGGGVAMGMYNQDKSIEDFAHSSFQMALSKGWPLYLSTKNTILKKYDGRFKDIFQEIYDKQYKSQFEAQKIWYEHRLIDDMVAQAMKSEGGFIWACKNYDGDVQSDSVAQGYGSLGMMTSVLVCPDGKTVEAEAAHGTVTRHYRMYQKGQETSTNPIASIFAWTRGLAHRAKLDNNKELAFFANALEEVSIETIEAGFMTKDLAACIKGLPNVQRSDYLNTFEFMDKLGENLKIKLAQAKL
Pf Dd2 growth – P. falciparum Dd2 growth inhibitors, primary screen, SYBR Green fluorescence, single dose replicates | 72 h; active compounds read low | activity change, % at 10 µM | 94,000 tested, 2.3% active; in the data active = activity change below about -80%; inconclusive = no clear call, values can overlap the other calls
GASC1 inh – inhibitors of GASC-1 (KDM4C) histone demethylase, primary screen, biochemical, single concentration HTS; inhibition, % at 12.5 µM; GST-KDM4C 2-372, H3K9me3 peptide, LANCE TR-FRET; AID 720574, 2013; 96,000 tested, 0.15% active;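 active = mean replicate inhibition above about 25%, with at least 55% of replicates also reaching it, limit read from the data, passing the limit was not always enough; inconclusive = only one of those two conditions met; inactive = neither condition met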
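Compound: one test concentration per compound; Material: GST-GASC-1 enzyme fragment 2-372; Amount: GASC-1 enzyme at 10 nM final in reaction; Also added: H3K9me3 peptide substrate, Fe(II), 2-oxoglutarate; Technique: LANCE TR-FRET; Times: 30 min demethylation and 1 h detection at room temperature.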
T cruzi growth-2 – T. cruzi intracellular proliferation inhibitors, confirmation, cell-based, NIH3T3 host, beta-gal parasite, luminescence, cherry-pick; shares compounds with T cruzi growth-1; T. cruzi beta-gal in NIH3T3, GalScreen luminescence, 90 h; inhibition, % at 8.35 µM; 5,600 tested, 72% active; AID 651739, 2012;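 active = mean replicate inhibition above about 95% and at least 55% of replicates individually reaching it, limit read from the data; inconclusive = only one of the two criteria is met; inactive = neither criterion is met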
T cruzi growth-3 – inhibitors of intracellular T. cruzi replication, confirmation, NIH3T3 host cells, beta-gal parasites, cherry-pick, set 2; shares compounds with T cruzi growth-1; T. cruzi beta-gal in NIH3T3, GalScreen luminescence, 90 h; inhibition, % at 2.09 µM; 5,600 tested, 21% active;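 active = mean inhibition above about 95%, with at least 55% of replicates also reaching it, limit read from the data; inconclusive = meets just one of the two conditions; inactive = meets neither condition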;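 also: plate controls were neutral control median for no effect and positive control median for full effect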
NIH3T3 tox – cytotoxicity in mouse NIH/3T3 fibroblasts, confirmation, cytotoxicity control for T. cruzi proliferation inhibitor project, cell-based, cherry-pick, single point; shares compounds with T cruzi growth-1; NIH/3T3 viability, CellTiter-Glo ATP luminescence, 90 h; cytotoxicity (signal decrease), % at 8.35 µM; 5,600 tested, 14% active;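 active = mean signal decrease across replicates above about 35% based on untreated-well scatter, with enough replicates individually passing, limit read from the data; inconclusive = no rule stated though some were filed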;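 also: 0% = median of neutral control wells and 100% = median of positive control wells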
NIH3T3 tox 2 – NIH/3T3 fibroblast cytotoxicity, confirmation, cytotoxicity control, cell-based, cherry-pick, single point, set 2. shares compounds with T cruzi growth-1. NIH/3T3 viability, CellTiter-Glo ATP luminescence, 90 h. inhibition, % at 24.9 µM. 5,600 tested, 56% active;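 active = mean loss of cell viability signal at or above a set limit, and enough replicates individually reaching it; inconclusive = meets only the mean limit or only the replicate share; inactive = meets neither condition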;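 also: 0% = median of neutral control wells and 100% = median of positive control wells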
* hit, by the source's call; ? = inconclusive; . = no result given.

SMILES	T cruzi growth-1	IDH1 R132H inh	Pf Dd2 growth	GASC1 inh	T cruzi growth-2	T cruzi growth-3	NIH3T3 tox	NIH3T3 tox 2
Cc1ccccc1-c1ccc([C@@H]2[C@@H](CO)N3CCCCN(S(=O)(=O)c4ccc(F)cc4)C[C@@H]23)cc1	108*	.	7	-1	109*	82	30	81*
COc1cccc(C(=O)Nc2ccc3c(c2)C(=O)N(C)C[C@H](OC)[C@@H](C)CN(CCc2ccccc2)[C@H](C)CO3)c1	84	0	-49	0	.	.	.	.
C[C@H]1CN([C@@H](C)CO)S(=O)(=O)c2ccc(C#CC3CCCC3)cc2O[C@H]1CN(C)C	-62	0	-65	1	.	.	.	.
C[C@@H]1CN([C@H](C)CO)C(=O)c2cc(NC(=O)Nc3cccc4ccccc34)ccc2O[C@@H]1CN(C)Cc1ccc(Cl)c(Cl)c1	?	1	19	-1	94	29	36*	25*
C[C@@H]1CN([C@@H](C)CO)C(=O)Cc2cc(NC(=O)CCN3CCOCC3)ccc2O[C@H]1CN(C)Cc1ccc(-c2ccccc2)cc1	.	1	-63	7	.	.	.	.
CO[C@@H]1CN(C)C(=O)c2ccc(NC(=O)Nc3cc(F)ccc3F)cc2OC[C@H](C)N(C(=O)c2cnccn2)C[C@@H]1C	-86	0	-29	-2	.	.	.	.
C/C=C/c1cnc2c(c1)C(=O)N([C@H](C)CO)C[C@H](C)[C@H](CN(C)Cc1ccc3c(c1)OCO3)O2	.	0	14	-2	.	.	.	.
Cc1ccc(S(=O)(=O)Nc2ccc3c(c2)C(=O)N([C@@H](C)CO)C[C@H](C)[C@@H](CN(C)S(=O)(=O)c2ccccc2)OCCCC[C@H](C)O3)cc1	102*	.	-64	0	109*	78	7	-7
C[C@@H]1CCCCO[C@@H](CN(C)Cc2ccc(Cl)c(Cl)c2)[C@@H](C)CN([C@@H](C)CO)C(=O)c2cc(NC(=O)Nc3ccc(F)cc3)ccc2O1	109*	.	-52	0	?	109*	4	27
O=C(CN1CCOCC1)N1CCCCN2[C@H](CO)[C@@H](c3ccc(/C=C/c4ccccc4)cc3)[C@@H]2C1	56	.	-5	1	.	.	.	.
N#C[C@H]1[C@H](c2ccc(C#CCC3CCCC3)cc2)[C@@H](CO)N1C(=O)c1ccccn1	97*	.	-39	-2	95*	111*	21	104*
O=C(Nc1ccc2c(c1)[C@@H]1C[C@@H](CC(=O)N3CCc4ccccc4C3)O[C@@H](CO)[C@@H]1O2)C1CCC1	37	0	-24	6	.	.	.	.
COCC(=O)Nc1ccc2c(c1)[C@H]1C[C@@H](CC(=O)NCc3ccc(-c4ccccc4)cc3)O[C@H](CO)[C@H]1O2	102*	0	-42	-2	12	-5	8	17
Cc1nnc(SCC(=O)Nc2cccc3ccccc23)s1	.	0	.	.	.	.	.	.
C[C@@H]1CCCCO[C@H](CN(C)S(=O)(=O)c2cccs2)[C@@H](C)CN([C@H](C)CO)C(=O)c2cc(NC(=O)Nc3ccc(F)cc3)ccc2O1	-18	.	-45	5	.	.	.	.
Cc1ccc(S(=O)(=O)N(C)C[C@H]2OCCCC[C@@H](C)Oc3ccc(NC(=O)Cc4ccccc4)cc3C(=O)N([C@@H](C)CO)C[C@@H]2C)cc1	112*	1	-77	-1	106*	88	26	49*
